Data as given in PMC12415690 (RSC Advances, 2025).
Converted amounts (≈) assume the structure as drawn.

What was measured:
B. subtilis (ATCC 6051) = assay: Antibacterial zone of inhibition; assay type: cell-based, Bacillus subtilis; conditions: 100 μg mL^−1; for zone of inhibition at 100 µg/mL: Bacillus subtilis, ATCC6051, read-out: Zone of inhibition in mm, B. subtilis (ATCC 6051), Gram positive; for Zone of inhibition in mm, B. subtilis (ATCC 6051): Gram positive
In short: (§1)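 Sterilised nutrient agar, […], was seeded with 18–24 h bacterial subcultures, mixed and poured into Petri dishes. Once the agar set, 6 mm wells were cut with a sterile cork borer and filled with test compound dissolved in DMSO at 100 μg mL−1. Plates were incubated at 37 °C for 24–48 h, and inhibition zones around each well were measured in mm. Ciprofloxacin was the reference standard.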

E. coli (ATCC 25922) = assay: Antibacterial zone of inhibition; assay type: cell-based; conditions: Escherichia coli, ATCC25922, read-out: Zone of inhibition in mm, E. coli (ATCC 25922)
In short: as §1

S. aureus (ATCC 23235) = assay: Antibacterial zone of inhibition; assay type: cell-based; conditions: Staphylococcus aureus, ATCC23235, read-out: Zone of inhibition in mm, S. aureus (ATCC 23235)
In short: as §1

[1] = tested on: M. tuberculosis H37Rv strain (ATCC 27294); assay: Antitubercular activity, microplate Alamar Blue assay; assay type: cell-based; conditions: Mycobacterium tuberculosis, ATCC27294|H37RV, read-out: MIC μM
[2] = tested on: P. aeruginosa (ATCC 27853); assay: Antibacterial zone of inhibition; assay type: cell-based; conditions: Pseudomonas aeruginosa, ATCC27853, read-out: Zone of inhibition in mm, P. aeruginosa (ATCC 27853)
In short: as §1

M.tb H37Rv = conditions: M.tb H37Rv; cited from earlier work

Structure (SMILES) | zone of inhibition at 100 µg/mL (B. subtilis (ATCC 6051)) | Zone of inhibition in mm, B. subtilis (ATCC 6051) (B. subtilis (ATCC 6051)) | zone of inhibition at 100 µg/mL (E. coli (ATCC 25922)) | zone of inhibition at 100 µg/mL (S. aureus (ATCC 23235)) | MIC [1] | zone of inhibition at 100 µg/mL [2] | MIC (M.tb H37Rv) | Cytotoxicity in VERO cells (VERO cell lines)
CC(=O)c1sc(N/N=C/c2c(-c3ccc(C#N)cc3)nc3ncccn23)nc1C [Compound K20, (E)-4-(3-((2-(5-acetyl-4-methylthiazol-2-yl)hydrazineylidene)methyl)imidazo[1,2-a]pyrimidin-2-yl)benzonitrile] | 15 to 20 mm | 15 mm | 14 mm | 17 mm | 15.6 µM (≈ 6.25 µg/mL) | 12 mm | – | –
CCOC(=O)c1sc(N/N=C/c2ccccc2O)nc1C [(E)-ethyl 2-(2-(2-hydroxybenzylidene)hydrazinyl-4-methylthiazole-5-carboxylate] | – | – | – | – | – | – | 25 µM (≈ 7.63 µg/mL) | –
CCOC(=O)c1cnc(N/N=C/c2c(-c3ccccc3)nc3ncccn23)s1 [Compound K14, Ethyl(E)-2-(2-((2-phenylimidazo[1,2-a]pyrimidin-3-yl)methylene)hydrazineyl)thiazole-5-carboxylate] | 14 mm | – | 12 mm | 15 mm | 31.9 µM (≈ 12.5 µg/mL) | 15 mm | – | –
CCOC(=O)c1sc(N/N=C/c2c(-c3ccc(Br)cc3)nc3ncccn23)nc1C [Compound K5, Ethyl(E)-2-(2-((2-(4-bromophenyl)imidazo[1,2-a]pyrimidin-3-yl)methylene)hydrazineyl)-4-methylthiazole-5-carboxylate] | 13 mm | – | 14 mm | 11 mm | 12.9 µM (≈ 6.27 µg/mL) | 13 mm | – | –
CCOC(=O)c1sc(N/N=C/c2c(-c3ccc(OC)cc3)nc3ncccn23)nc1C [Compound K2, Ethyl(E)-2-(2-((2-(4-methoxyphenyl)imidazo[1,2-a]pyrimidin-3-yl)methylene)hydrazineyl)-4-methylthiazole-5-carboxylate] | 15 to 20 mm | 15 mm | 18 mm | 15 mm | 3.66 µM (≈ 1.6 µg/mL) | 18 mm | – | non-toxic profiles
CCOC(=O)/C=C1/SC(N/N=C/c2c(-c3ccc(Cl)cc3)nc3ncccn23)=NC1=O [Compound K25, Ethyl(E)-2-(2-(2-((E)-(2-(4-chlorophenyl)imidazo[1,2-a]pyrimidin-3-yl)methylene) hydrazineyl)-4-oxothiazol-5(4H)-ylidene)acetate] | 15 to 20 mm | 20 mm | 21 mm | 21 mm | 55 µM (≈ 25 µg/mL) | 20 mm | – | –
NC(=O)c1cnccn1 [PZA, pyrazinamide, reference compound] | – | – | – | – | 25.3 µM (≈ 3.12 µg/mL) | – | – | –
[H]/N=C(/N)N[C@H]1[C@H](O)[C@@H](O)[C@H](O[C@@H]2O[C@@H](C)[C@](O)(C=O)[C@H]2O[C@@H]2O[C@@H](CO)[C@H](O)[C@@H](O)[C@@H]2NC)[C@@H](N/C(N)=N\[H])[C@@H]1O [STM, streptomycin, reference compound] | – | – | – | – | 10.7 µM (≈ 6.25 µg/mL) | – | – | –
CCOC(=O)c1sc(N/N=C/c2c(-c3ccc(F)cc3)nc3ncccn23)nc1C [Compound K3, Ethyl(E)-2-(2-((2-(4-fluorophenyl)imidazo[1,2-a]pyrimidin-3-yl)methylene)hydrazineyl)-4-methylthiazole-5-carboxylate] | 13 mm | – | 20 mm | 17 mm | 3.77 µM (≈ 1.6 µg/mL) | 11 mm | – | non-toxic profiles
CCOC(=O)/C=C1/SC(N/N=C/c2c(-c3ccc(OC)cc3)nc3ncccn23)=NC1=O [Compound K23, Ethyl(E)-2-(2-(2-((E)-(2-(4-methoxyphenyl)imidazo[1,2-a]pyrimidin-3-yl)methylene) hydrazineyl)-4-oxothiazol-5(4H)-ylidene)acetate] | – | – | 24 mm | 16 mm | 111 µM (≈ 50 µg/mL) | 18 mm | – | –
CC(=O)c1sc(N/N=C/c2c(-c3ccccc3)nc3ncccn23)nc1C [Compound K21, (E)-1-(4-methyl-2-(2-((2-phenylimidazo[1,2-a]pyrimidin-3-yl)methylene)hydrazineyl)thiazol-5-yl)ethan-1-one] | 13 mm | – | – | 19 mm | 33.2 µM (≈ 12.5 µg/mL) | – | – | –
CCOC(=O)c1sc(N/N=C/c2c(-c3ccc(C#N)cc3)nc3ncccn23)nc1C [Compound K6, Ethyl(E)-2-(2-((2-(4-cyanophenyl)imidazo[1,2-a]pyrimidin-3-yl)methylene)hydrazineyl)-4-methylthiazole-5-carboxylate] | 14 mm | – | 10 mm | 17 mm | 29 µM (≈ 12.5 µg/mL) | 15 mm | – | –
CC(=O)c1sc(N/N=C/c2c(-c3ccc(Br)cc3)nc3ncccn23)nc1C [Compound K19, (E)-1-(2-(2-((2-(4-bromophenyl)imidazo[1,2-a]pyrimidin-3-yl)methylene)hydrazineyl)-4-methylthiazol-5-yl)ethan-1-one] | 12 mm | – | – | 12 mm | 13.8 µM (≈ 6.27 µg/mL) | 20 mm | – | –
CCOC(=O)c1cnc(N/N=C/c2c(-c3ccc(C)cc3)nc3ncccn23)s1 [Compound K8, Ethyl(E)-2-(2-((2-(p-tolyl)imidazo[1,2-a]pyrimidin-3-yl)methylene)hydrazineyl)thiazole-5-carboxylate] | – | – | 17 mm | 12 mm | 7.68 µM (≈ 3.12 µg/mL) | 19 mm | – | –
CCOC(=O)c1sc(N/N=C(\C)c2ccccn2)nc1C [(E)-ethyl 4-methyl-(2-(1-(pyridin-2-yl)ethylidene)hydrazinyl)thiazole-5-carboxylate] | – | – | – | – | – | – | 12.5 µM (≈ 3.8 µg/mL) | –
CCOC(=O)/C=C1/SC(N/N=C/c2c(-c3ccc(C)cc3)nc3ncccn23)=NC1=O [Compound K22, Ethyl(E)-2-(4-oxo-2-(2-((E)-(2-(p-tolyl)imidazo[1,2-a]pyrimidin-3-yl)methylene) hydrazineyl)thiazol-5(4H)-ylidene)acetate] | 15 to 20 mm | 15 mm | 24 mm | 15 mm | 28.8 µM (≈ 12.5 µg/mL) | 13 mm | – | –
CCOC(=O)/C=C1/SC(N/N=C/c2c(-c3ccc(Br)cc3)nc3ncccn23)=NC1=O [Compound K26, Ethyl(E)-2-(2-(2-((E)-(2-(4-bromophenyl)imidazo[1,2-a]pyrimidin-3-yl)methylene) hydrazineyl)-4-oxothiazol-5(4H)-ylidene)acetate] | 15 mm | – | – | 15 mm | 50.2 µM (≈ 25.1 µg/mL) | – | – | –
CCOC(=O)c1sc(N/N=C/c2c(-c3ccc(Cl)cc3)nc3ncccn23)nc1C [Compound K4, Ethyl(E)-2-(2-((2-(4-chlorophenyl)imidazo[1,2-a]pyrimidin-3-yl)methylene)hydrazineyl)-4-methylthiazole-5-carboxylate] | 14 mm | – | 20 mm | 13 mm | 14.2 µM (≈ 6.26 µg/mL) | 11 mm | – | –
CCOC(=O)/C=C1/SC(N/N=C/c2c(-c3ccc(F)cc3)nc3ncccn23)=NC1=O [Compound K24, Ethyl(E)-2-(2-(2-((E)-(2-(4-fluorophenyl)imidazo[1,2-a]pyrimidin-3-yl)methylene) hydrazineyl)-4-oxothiazol-5(4H)-ylidene)acetate] | – | – | – | – | 28.5 µM (≈ 12.5 µg/mL) | – | – | –
CC(=O)c1sc(N/N=C/c2c(-c3ccc(F)cc3)nc3ncccn23)nc1C [Compound K17, (E)-1-(2-(2-((2-(4-fluorophenyl)imidazo[1,2-a]pyrimidin-3-yl)methylene)hydrazineyl)-4-methylthiazol-5-yl)ethan-1-one] | 14 mm | – | – | 20 mm | 7.91 µM (≈ 3.12 µg/mL) | 11 mm | – | –
CC(=O)c1sc(N/N=C/c2c(-c3ccc(Cl)cc3)nc3ncccn23)nc1C [Compound K18, (E)-1-(2-(2-((2-(4-chlorophenyl)imidazo[1,2-a]pyrimidin-3-yl)methylene)hydrazineyl)-4-methylthiazol-5-yl)ethan-1-one] | 15 to 20 mm | 15 mm | 15 mm | 18 mm | 30.5 µM (≈ 12.5 µg/mL) | 12 mm | – | –
COc1ccc(-c2nc3ncccn3c2/C=N/Nc2nc(C)c(C(C)=O)s2)cc1 [Compound K16, (E)-1-(2-(2-((2-(4-methoxyphenyl)imidazo[1,2-a]pyrimidin-3-yl)methylene)hydrazineyl)-4-methylthiazol-5-yl)ethan-1-one] | – | – | – | 18 mm | 30.8 µM (≈ 12.5 µg/mL) | 11 mm | – | –
CC(=O)c1sc(N/N=C/c2c(-c3ccc(C)cc3)nc3ncccn23)nc1C [Compound K15, (E)-1-(4-methyl-2-(2-((2-(p-tolyl)imidazo[1,2-a]pyrimidin-3-yl)methylene)hydrazineyl)thiazol-5-yl)ethan-1-one] | 13 mm | – | 15 mm | 12 mm | 32 µM (≈ 12.5 µg/mL) | 14 mm | – | –
